{"data": "Assay results pooled from the literature", "target": "Homeodomain-interacting protein kinase 4 (HIPK4, Homo sapiens, UniProt Q8NE63)", "Sequence (Q8NE63 1-616, as in one of the studies)": "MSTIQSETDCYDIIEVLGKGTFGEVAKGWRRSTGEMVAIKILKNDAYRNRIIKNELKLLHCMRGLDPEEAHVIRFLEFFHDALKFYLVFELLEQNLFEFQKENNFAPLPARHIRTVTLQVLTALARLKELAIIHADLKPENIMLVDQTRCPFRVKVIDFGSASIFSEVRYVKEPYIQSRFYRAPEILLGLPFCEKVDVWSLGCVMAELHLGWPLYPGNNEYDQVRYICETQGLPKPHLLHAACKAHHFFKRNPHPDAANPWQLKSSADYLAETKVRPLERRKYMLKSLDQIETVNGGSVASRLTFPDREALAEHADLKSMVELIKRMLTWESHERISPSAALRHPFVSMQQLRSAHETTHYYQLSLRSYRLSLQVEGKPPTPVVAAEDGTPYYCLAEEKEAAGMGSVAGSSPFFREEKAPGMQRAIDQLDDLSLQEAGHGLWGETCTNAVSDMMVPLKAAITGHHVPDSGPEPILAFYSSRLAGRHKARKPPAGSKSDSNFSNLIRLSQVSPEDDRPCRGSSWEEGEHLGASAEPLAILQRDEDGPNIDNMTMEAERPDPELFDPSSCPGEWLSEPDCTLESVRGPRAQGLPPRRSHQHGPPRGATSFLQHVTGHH", "note": "Compare with care: the assays were run in different laboratories."}
{"Structure (SMILES)": "CN(c1nccc(-c2cnn3ncccc23)n1)C1CC1", "effect on": "binding", "concentration": "1 µM", "remaining binding [%]": 99}
{"Structure (SMILES)": "O=C(O)[C@H]1[C@H](Cn2nnc3ccccc3c2=O)CC[C@@H]1C(=O)c1ccc(OCCC2CCOCC2)cc1", "effect on": "cell-free assay", "method": "competition with immobilised ligand", "concentration": "1 µM", "remaining binding [%]": 100}
{"Structure (SMILES)": "c1cncc(-c2cccc(Nc3nccc(NC4CCCCC4)n3)c2)c1", "effect on": "binding", "method": "competition with immobilised ligand", "concentration": "10 µM", "remaining binding [%]": 22}
{"Structure (SMILES)": "CN(C)c1ncc(F)c(-c2cnn3ncccc23)n1", "effect on": "binding", "concentration": "1 µM", "remaining binding [%]": 100}
{"Structure (SMILES)": "COc1cnc(Nc2cccc(S(N)(=O)=O)c2)nc1N1CCN(c2ccccc2)CC1", "effect on": "binding", "method": "competition with immobilised ligand", "concentration": "1 µM", "remaining binding [%]": 99}
{"Structure (SMILES)": "c1cnn2ncc(-c3ccnc(N4CCC45COC5)n3)c2c1", "effect on": "binding", "concentration": "1 µM", "remaining binding [%]": 87}
{"Structure (SMILES)": "O=C(NCCCN1CCOCC1)c1ccc(Nc2ncc(Cl)c(-c3ccc(Cl)s3)n2)cc1", "effect on": "binding", "method": "competition with immobilised ligand", "concentration": "1 µM", "remaining binding [%]": 14}
{"Structure (SMILES)": "C[C@H](c1ccnc(Nc2nc3ccc(-c4cc(N(C)C)ncn4)cc3[nH]2)c1)N1CCN(C(=O)CC(F)(F)F)CC1", "effect on": "cell-free assay", "method": "competition with immobilised ligand", "concentration": "0.1 µM", "remaining binding [%]": 100}
{"Structure (SMILES)": "COc1ncc2cc3ccccc3nc2c1C#N", "effect on": "cell-free assay", "method": "competition with immobilised ligand", "concentration": "5 µM", "remaining binding [%]": 100}
{"Structure (SMILES)": "C=CC(=O)N1CCC(C(=O)NCC(=O)N2CCN(c3nc(-c4cnc(N)nc4C(F)F)nc(N4CCOCC4)n3)CC2)CC1", "effect on": "binding", "method": "competition with immobilised ligand", "concentration": "1 µM", "remaining binding [%]": 100}
{"Structure (SMILES)": "O=C(Nc1c[nH]nc1C(=O)NC1CCNCC1)c1cc(F)cc(F)c1", "effect on": "binding", "method": "competition with immobilised ligand", "concentration": "1 µM", "remaining binding [%]": 59}
{"Structure (SMILES)": "O=C(c1ccc(Nc2nccc(-c3cc4ccccc4s3)n2)cc1)N1CCC(N2CCCC2)CC1", "effect on": "binding", "method": "competition with immobilised ligand", "concentration": "1 µM", "remaining binding [%]": 4.1}
{"Structure (SMILES)": "CN(C(=O)c1ccccc1)c1cc(N(C)c2ccc3c(c2)CCc2ccc(C(=O)NCCN4CCOCC4)cc2C3=O)ccc1F", "effect on": "cell-free assay", "method": "competition with immobilised ligand", "concentration": "1 µM", "remaining binding [%]": 100}
{"Structure (SMILES)": "COc1ccnn2ncc(-c3ccnc(N(C)C)n3)c12", "effect on": "binding", "concentration": "1 µM", "remaining binding [%]": 100}
{"Structure (SMILES)": "Nc1ncc2c(n1)-c1c([nH]c3ccc(C#CC4CC4)cc13)CCCC2", "effect on": "binding", "method": "competition with immobilised ligand", "concentration": "1 µM", "remaining binding [%]": 95}
{"Structure (SMILES)": "CN(C)C(=O)Cn1cc(-c2nc([C@@](C)(c3ccc(-c4cnc(N)nc4)cc3)C3CC3)no2)cn1", "effect on": "cell-free assay", "method": "competition with immobilised ligand", "concentration": "1 µM", "remaining binding [%]": 70}
{"Structure (SMILES)": "C[C@H]1CCN(c2nccc(-c3cnn4ncccc34)n2)C1", "effect on": "binding", "concentration": "1 µM", "remaining binding [%]": 80}
{"Structure (SMILES)": "O=c1nc(-c2ccccn2)sc2ccccc12", "effect on": "binding", "method": "competition with immobilised ligand", "concentration": "1 µM", "remaining binding [%]": 85}
{"Structure (SMILES)": "CC1CCCN1c1nccc(-c2cnn3ncccc23)n1 (stereo not shown)", "effect on": "binding", "concentration": "1 µM", "remaining binding [%]": 97}
{"Structure (SMILES)": "C[C@@H]1CN(c2cc(-c3n[nH]c4ccc(OC5(C)CC5)cc34)ncn2)C[C@H](C)O1", "effect on": "cell-free assay", "method": "competition with immobilised ligand", "concentration": "0.1 µM", "remaining binding [%]": 97}
{"Structure (SMILES)": "O=C(c1ccc(Nc2ncc(Cl)c(-c3cc4ccccc4s3)n2)cc1)N1CCC(N2CCCC2)CC1", "effect on": "binding", "method": "competition with immobilised ligand", "concentration": "1 µM", "remaining binding [%]": 2.5}
{"Structure (SMILES)": "N[C@@H]1CCN(c2nccc(-c3cnn4ncccc34)n2)C1", "effect on": "binding", "concentration": "1 µM", "remaining binding [%]": 98}
